Source: paper PMC5756543 (The Journal of Nutritional Biochemistry, 2017)
Blank lines part the entries; values can stand above or below the compound they belong to.

Assays:
Assay type in all cases: in vitro ADME, human
Caco-2 cells [1] = assay: SA transport across differentiated Caco-2 monolayers; details: 1 mM SA apical, within 30 min
Summary of the method: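 Pretreated Caco-2 transwell monolayers (1 mM apical SCFA/lactate or mix from day 7, used at 21–23 days) were equilibrated in HBSS (pH 7.4) for 30 min at 37°C; monolayers under 930 Ω cm2 TEER were excluded. Apical 1 mM MCT substrate was incubated for 30 min. Both compartments were analysed by HPLC-UV at 303 nm, with DMCA internal standard at 326 nm. Six biological replicates in duplicate; t test, P<.01.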

Caco-2 cells [2] = assay: HT transport and phase II metabolism across differentiated Caco-2 monolayers; details: for rate of appearance of HT conjugate in apical compartment / rate of appearance of HT conjugate in basal compartment: 20 μM HT apical, HT-7-sul as HT-3′-sul equivalents
Summary of the method: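 Caco-2 monolayers on transwells were pretreated apically with 1 mM SCFA/lactate or mix from day 7 to day 21–23. Cells were equilibrated in HBSS (1.8 mM CaCl2, pH 7.4) for 30 min at 37°C, and monolayers below 930 Ω cm2 TEER were discarded. Apical 20 µM test compound was applied for 1 h. Both compartments were sampled with 100 µM ascorbic acid and analysed by LC-MS/MS MRM (daidzein internal standard, matrix-matched calibration). n=6 in duplicate; t test.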

Caco-2 cells [3] = assay: FA transport and metabolism across differentiated Caco-2 monolayers; details: untreated cells
Summary of the method: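 Caco-2 monolayers were pretreated apically with 1 mM SCFA/lactate or mix from day 7 and used at 21–23 days after 30 min HBSS (pH 7.4) equilibration at 37°C; monolayers with TEER <930 Ω cm2 were discarded. Apical 500 µM test compound was applied for 1 h. Apical and basal samples were stabilised with ascorbic acid and spiked with acetic acid (10 mM final) and DMCA internal standard (10 µM final). LC-MS/MS MRM quantified parent and conjugates. Six biological replicates in duplicate; t test.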

SMILES: COc1ccc([C@@H]2CC(=O)c3c(O)cc(O)cc3O2)cc1O [HT, hesperetin]
HT transported unchanged to the basolateral compartment (Caco-2 cells [2]; cells not treated with SCFA, 20 μM HT (40 nmol) apical, 1 h): 87 ± 26 pmol/min
HT transported to basolateral compartment, share of HT added apically (Caco-2 cells [2]; cells not treated with SCFA, after 60 min incubation): 13%

SMILES: COc1cc(/C=C/C(=O)O)ccc1O [FA, ferulic acid]
FA transported to the basal compartment (Caco-2 cells [3]; 500 μM FA (1 μmol) apical, 1 h): 1.73 ± 0.17 nmol/min
FA transported to basal compartment, share of added FA (Caco-2 cells [3]; after 1 h): 10.4%

SMILES: COc1ccc([C@@H]2CC(=O)c3c(O)cc(O[C@@H]4O[C@H](C(=O)O)[C@@H](O)[C@H](O)[C@H]4O)cc3O2)cc1O [HT-7-glu, Hesperetin-7-O-glucuronide]
conjugate formed (basal + apical) as share of original HT added apically (Caco-2 cells [2]; untreated cells, 1 h): 2.4%
rate of appearance of HT conjugate in apical compartment (Caco-2 cells [2]; untreated cells, 1 h): 3.87 ± 0.07 pmol/min
rate of appearance of HT conjugate in basal compartment (Caco-2 cells [2]; untreated cells, 1 h): 12.33 ± 0.57 pmol/min

Further lines, results first:

SA transported to the basolateral side, share of original amount added apically (Caco-2 cells [1]): ~ 10%
SMILES: O=C(O)c1ccccc1O [SA, salicylic acid, reference compound]

rate of appearance of HT conjugate in apical compartment (Caco-2 cells [2]; untreated cells, 1 h): 2.6 ± 0.06 pmol/min
rate of appearance of HT conjugate in basal compartment (Caco-2 cells [2]; untreated cells, 1 h): 1.9 ± 0.03 pmol/min
SMILES: COc1ccc([C@@H]2CC(=O)c3c(O)cc(OS(=O)(=O)O)cc3O2)cc1O [HT-7-sul, hesperetin-7-O-sulfate]
